Results from ChEMBL document CHEMBL3352743, “Chemically accessible hsp90 inhibitor that does not induce a heat shock response” (ACS Med Chem Lett, 2014).
≈ marks a conversion by molar mass, not a printed value. Calls of active or inactive are those of the source. The rule behind the calls is not given here. Peptide text beside a SMILES is read from it.

How the values were obtained:
[1] = Solubility in 80% EtOH/20% water; type: physicochemical
[2] = Cytotoxicity against human HCT116 cells after 72 hrs by CCK8 assay; type: functional, cell-based; settings: HCT-116, 72 h
[3] = Cytotoxicity against human MIAPaCa2 cells after 72 hrs by CCK8 assay; type: functional, cell-based; settings: MIA PaCa-2, 72 h
[4] = biological target: Heat shock protein HSP 90-beta (Homo sapiens) (UniProt P08238); assay: Binding affinity to HSP90 in human MIAPaCa2 cells by coomassie blue staining and Western blotting based pull down assay; type: cell-based; settings: MIA PaCa-2
Heat shock protein HSP 90-beta (Homo sapiens), sequence (P08238 whole entry): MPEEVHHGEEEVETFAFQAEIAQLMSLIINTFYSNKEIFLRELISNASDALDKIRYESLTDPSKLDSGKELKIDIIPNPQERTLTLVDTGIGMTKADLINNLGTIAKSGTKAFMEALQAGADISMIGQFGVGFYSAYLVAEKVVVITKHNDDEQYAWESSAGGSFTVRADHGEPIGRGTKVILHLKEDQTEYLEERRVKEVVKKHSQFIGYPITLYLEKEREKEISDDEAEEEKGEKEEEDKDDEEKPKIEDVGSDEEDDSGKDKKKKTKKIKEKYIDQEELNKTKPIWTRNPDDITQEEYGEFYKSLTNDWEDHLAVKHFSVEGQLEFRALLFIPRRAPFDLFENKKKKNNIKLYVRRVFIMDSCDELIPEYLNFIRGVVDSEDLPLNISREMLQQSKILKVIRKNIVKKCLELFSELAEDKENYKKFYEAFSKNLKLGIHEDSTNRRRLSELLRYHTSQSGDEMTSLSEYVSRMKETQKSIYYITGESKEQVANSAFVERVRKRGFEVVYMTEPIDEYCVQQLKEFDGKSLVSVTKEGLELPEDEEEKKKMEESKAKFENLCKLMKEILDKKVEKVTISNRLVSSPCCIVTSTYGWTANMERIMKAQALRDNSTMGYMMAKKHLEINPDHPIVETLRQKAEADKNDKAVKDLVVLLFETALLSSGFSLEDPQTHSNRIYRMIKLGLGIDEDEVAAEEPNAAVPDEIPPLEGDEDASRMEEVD
Method in brief: (§1)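 Biotin-tagged analogue (0.1 mg) incubated in HCT-116 or MiaPaCa-2 cell lysate, then recovered on NeutrAvidin beads. Bound proteins eluted in sample buffer, visualized by Coomassie stain or Western blot, and identified by nano-LC/MS/MS. Image representative of 3 independent assays.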

[5] = biological target: Heat shock protein HSP 90-beta (Homo sapiens) (UniProt P08238); assay: Binding affinity to HSP90 in human HCT116 cells by coomassie blue staining and Western blotting based pull down assay; type: cell-based; settings: HCT-116; method in brief: as §1
MIA PaCa-2 [6] = assay: Induction of cell cycle arrest in human MIAPaCa2 cells assessed as accumulation at G0/G1 phase at 5 uM after 24 hrs by propidium iodide staining based cytometry; type: functional
[7] = Reduction in HSP90 protein expression in human HCT116 cells at 50 uM by western blotting method relative to untreated control; type: functional, cell-based; settings: HCT-116
[8] = Reduction in HSP40 protein expression in human MIAPaCa2 cells at 50 uM by western blotting method relative to untreated control; type: functional, cell-based; settings: MIA PaCa-2
[9] = Reduction in HSP27 protein expression in human HCT116 cells at IC50 level by western blotting method; type: functional, cell-based; settings: HCT-116
[10] = Reduction in HSP70 protein expression in human HCT116 cells at IC50 level by western blotting method; type: functional, cell-based; settings: HCT-116
[11] = Reduction in HSP90 protein expression in human MIAPaCa2 cells at 50 uM by western blotting method relative to untreated control; type: functional, cell-based; settings: MIA PaCa-2
[12] = Reduction in HSP40 protein expression in human MIAPaCa2 cells at IC50 level by western blotting method; type: functional, cell-based; settings: MIA PaCa-2
[13] = Reduction in HSP70 protein expression in human HCT116 cells at 50 uM by western blotting method relative to untreated control; type: functional, cell-based; settings: HCT-116
[14] = Reduction in HSP40 protein expression in human HCT116 cells at 50 uM by western blotting method relative to untreated control; type: functional, cell-based; settings: HCT-116
[15] = Reduction in HSP27 protein expression in human HCT116 cells at 50 uM by western blotting method relative to untreated control; type: functional, cell-based; settings: HCT-116
[16] = Reduction in HSP90 protein expression in human HCT116 cells at IC50 level by western blotting method; type: functional, cell-based; settings: HCT-116
HCT-116 [17] = assay: Induction of apoptosis in human HCT116 cells at 50 uM after 24 hrs by annexin V and 7-AAD staining based flow cytometry; type: functional
[18] = Reduction in HSF1 protein expression in human MIAPaCa2 cells at 50 uM by western blotting method relative to untreated control; type: functional, cell-based; settings: MIA PaCa-2
MIA PaCa-2 [19] = assay: Induction of apoptosis in human MIAPaCa2 cells assessed as caspase 3/7 activation at 50 uM after 24 hrs by luminometry; type: functional
[20] = biological target: Heat shock protein HSP 90-beta (Oryctolagus cuniculus) (UniProt P30947); assay: Inhibition of HSP90 in rabbit reticulocyte lysates at 5 uM […] by firefly luciferase protein re-folding assay; settings: in the assay text read “2 hrs” for “5 hrs”
Heat shock protein HSP 90-beta (Oryctolagus cuniculus), sequence (P30947 whole entry): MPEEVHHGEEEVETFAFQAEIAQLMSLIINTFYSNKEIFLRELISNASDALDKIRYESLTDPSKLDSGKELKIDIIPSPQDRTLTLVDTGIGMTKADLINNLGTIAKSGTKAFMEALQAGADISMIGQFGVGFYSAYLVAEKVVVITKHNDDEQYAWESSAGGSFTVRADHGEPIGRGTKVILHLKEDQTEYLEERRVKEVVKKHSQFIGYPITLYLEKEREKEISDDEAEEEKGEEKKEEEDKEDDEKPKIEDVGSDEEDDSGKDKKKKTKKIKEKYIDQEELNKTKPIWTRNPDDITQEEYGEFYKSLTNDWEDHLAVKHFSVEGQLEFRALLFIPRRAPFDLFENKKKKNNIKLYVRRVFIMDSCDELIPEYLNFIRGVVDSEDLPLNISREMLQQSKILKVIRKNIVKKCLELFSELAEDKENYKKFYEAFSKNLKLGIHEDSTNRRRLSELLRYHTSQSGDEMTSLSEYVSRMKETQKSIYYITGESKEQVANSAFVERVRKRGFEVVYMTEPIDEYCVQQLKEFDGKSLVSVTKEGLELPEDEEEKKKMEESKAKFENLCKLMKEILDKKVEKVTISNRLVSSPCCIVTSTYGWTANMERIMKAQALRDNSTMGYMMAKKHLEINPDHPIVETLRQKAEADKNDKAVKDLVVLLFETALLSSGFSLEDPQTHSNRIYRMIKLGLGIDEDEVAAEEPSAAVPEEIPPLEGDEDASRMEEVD
Method in brief: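 Denatured firefly luciferase incubated for 2 h in rabbit reticulocyte lysate pretreated with compound. Refolding read as luciferase activity relative to control. Mean ± SEM, n = 3.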

[21] = Reduction in HSF1 protein expression in human MIAPaCa2 cells at IC50 level by western blotting method; type: functional, cell-based; settings: MIA PaCa-2
HCT-116 [22] = assay: Induction of cell cycle arrest in human HCT116 cells assessed as accumulation at G0/G1 phase at 5 uM after 24 hrs by propidium iodide staining based cytometry; type: functional
[23] = Reduction in HSP70 protein expression in human MIAPaCa2 cells at 50 uM by western blotting method relative to untreated control; type: functional, cell-based; settings: MIA PaCa-2
[24] = Reduction in HSP27 protein expression in human MIAPaCa2 cells at IC50 level by western blotting method; type: functional, cell-based; settings: MIA PaCa-2
[25] = Reduction in HSF1 protein expression in human HCT116 cells at 50 uM by western blotting method relative to untreated control; type: functional, cell-based; settings: HCT-116
[26] = Reduction in HSP90 protein expression in human MIAPaCa2 cells at IC50 level by western blotting method; type: functional, cell-based; settings: MIA PaCa-2
[27] = Reduction in HSP40 protein expression in human HCT116 cells at IC50 level by western blotting method; type: functional, cell-based; settings: HCT-116
[28] = Reduction in HSP27 protein expression in human MIAPaCa2 cells at 50 uM by western blotting method relative to untreated control; type: functional, cell-based; settings: MIA PaCa-2
[29] = Reduction in HSF1 protein expression in human HCT116 cells at IC50 level by western blotting method; type: functional, cell-based; settings: HCT-116
HCT-116 [30] = assay: Induction of apoptosis in human HCT116 cells assessed as caspase 3/7 activation at 50 uM after 24 hrs by luminometry; type: functional
[31] = Reduction in HSP70 protein expression in human MIAPaCa2 cells at IC50 level by western blotting method; type: functional, cell-based; settings: MIA PaCa-2
[32] = biological target: Heat shock protein HSP 90-beta (Oryctolagus cuniculus) (UniProt P30947); assay: Inhibition of HSP90 in rabbit reticulocyte lysates at 5 uM pre-incubated for 2 hrs by firefly luciferase protein re-folding assay
[33] = biological target: Heat shock protein HSP 90-beta (Oryctolagus cuniculus) (UniProt P30947); settings: 100 nM
[34] = Induction of heat shock response in human HCT116 cells assessed as HSF1 protein expression at IC50 level by western blotting method relative to untreated control; type: cell-based; settings: hct-116
[35] = Induction of heat shock response in human HCT116 cells assessed as HSP40 protein expression at IC50 level by western blotting method relative to untreated control; type: cell-based; settings: hct-116
HCT-116 [36] = assay: Induction of apoptosis in human HCT116 cells at 1000 nM after 24 hrs by annexin V and 7-AAD staining based flow cytometry; type: functional
HCT-116 [37] = assay: Induction of apoptosis in human HCT116 cells assessed as caspase 3/7 activation at 1000 nM after 24 hrs by luminometry; type: functional
[38] = Induction of heat shock response in human HCT116 cells assessed as HSP27 protein expression at IC50 level by western blotting method relative to untreated control; type: cell-based; settings: hct-116
[39] = Induction of heat shock response in human MIAPaCa2 cells assessed as HSP40 protein expression at IC50 level by western blotting method relative to untreated control; type: cell-based; settings: mia paca-2
[40] = Induction of heat shock response in human MIAPaCa2 cells assessed as HSP27 protein expression at IC50 level by western blotting method relative to untreated control; type: cell-based; settings: mia paca-2
Method in brief: (§2)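 MiaPaCa-2 cells, run alongside HCT-116, treated with compound at the line's level and also at 10-fold above it. Western blotting measured HSF1, hsp90, hsp70, hsp40 and hsp27 protein levels, quantified as fold change versus untreated control.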

[41] = Induction of heat shock response in human HCT116 cells assessed as HSP90 protein expression at IC50 level by western blotting method relative to untreated control; type: cell-based; settings: hct-116
[42] = Induction of heat shock response in human HCT116 cells assessed as HSP70 protein expression at IC50 level by western blotting method relative to untreated control; type: cell-based; settings: hct-116
[43] = Induction of heat shock response in human MIAPaCa2 cells assessed as HSP90 protein expression at IC50 level by western blotting method relative to untreated control; type: cell-based; settings: mia paca-2; method in brief: as §2
[44] = Induction of heat shock response in human MIAPaCa2 cells assessed as HSF1 protein expression at IC50 level by western blotting method relative to untreated control; type: cell-based; settings: mia paca-2
[45] = Induction of heat shock response in human MIAPaCa2 cells assessed as HSP70 protein expression at IC50 level by western blotting method relative to untreated control; type: cell-based; settings: mia paca-2
MIA PaCa-2 [46] = assay: Induction of apoptosis in human MIAPaCa2 cells assessed as caspase 3/7 activation at 1000 nM after 24 hrs by luminometry; type: functional
[47] = 80% EtOH/20% water, read-out: solubility

CC(C)C[C@@H]1NC(=O)[C@H](C(C)C)N(C)C(=O)[C@@H](CC(C)C)NC(=O)[C@@H](Cc2ccccc2)NC(=O)[C@@H](C(c2ccccc2)c2ccccc2)NC1=O
solubility [1, 47]: 2100 µg/mL (≈ 2960 µM) | IC50 [2]: 7.6 µM | IC50 [3]: 12.8 µM

CC(C)C[C@@H]1NC(=O)[C@H](C(C)C)N(C)C(=O)[C@@H](CC(C)C)NC(=O)[C@@H](Cc2ccccn2)NC(=O)[C@@H](C(c2ccccc2)c2ccccc2)NC1=O
IC50 [2]: 18.1 µM | IC50 [3]: 23.6 µM

CC(C)C[C@@H]1NC(=O)[C@H](C(C)C)N(C)C(=O)[C@@H](CC(C)C)NC(=O)[C@@H](Cc2cccnc2)NC(=O)[C@@H](C(c2ccccc2)c2ccccc2)NC1=O
IC50 [2]: 20.8 µM | IC50 [3]: 23 µM

CC(C)C[C@@H]1NC(=O)[C@H](C(C)C)N(C)C(=O)[C@@H](CC(C)C)NC(=O)[C@@H](Cc2ccncc2)NC(=O)[C@@H](C(c2ccccc2)c2ccccc2)NC1=O
IC50 [2]: 15.7 µM | IC50 [3]: 18.5 µM

CC(C)C[C@@H]1NC(=O)[C@H](C(C)C)N(C)C(=O)[C@@H](CC(C)C)NC(=O)[C@@H](Cc2c[nH]c3ccccc23)NC(=O)[C@@H](C(c2ccccc2)c2ccccc2)NC1=O
solubility [1, 47]: 1900 µg/mL (≈ 2540 µM) | IC50 [2]: 3.9 µM | IC50 [3]: 4.5 µM

COc1ccc(C[C@H]2NC(=O)[C@@H](C(c3ccccc3)c3ccccc3)NC(=O)[C@H](CC(C)C)NC(=O)[C@H](C(C)C)N(C)C(=O)[C@@H](CC(C)C)NC2=O)cc1
solubility [1, 47]: 1500 µg/mL (≈ 2030 µM) | IC50 [2]: 5.1 µM | IC50 [3]: 4.4 µM

CC(C)C[C@H]1NC(=O)[C@@H](Cc2cscn2)NC(=O)[C@@H](C(c2ccccc2)c2ccccc2)NC(=O)[C@H](CCCCNC(=O)CCOCCOCCOCCOCCNC(=O)CCCC[C@@H]2SC[C@@H]3NC(=O)N[C@@H]32)NC(=O)[C@H](C(C)C)N(C)C1=O
Activity [4]: Active | Activity [5]: Active

CC(C)C[C@@H]1NC(=O)[C@H](C(C)C)N(C)C(=O)[C@@H](CC(C)C)NC(=O)[C@@H](Cc2cscn2)NC(=O)[C@@H](C(c2ccccc2)c2ccccc2)NC1=O (HELM PEPTIDE1{L.[O=C([C@H](N[*:1])C(c1ccccc1)c1ccccc1)[*:2]].[O=C([C@@H](Cc1cscn1)N[*:1])[*:2]].[dL].[meV]}$PEPTIDE1,PEPTIDE1,1:R1-5:R2$$$V2.0)
Activity (MIA PaCa-2 [6]): Active | fold change (FC) [7]: 2 | fold change (FC) [8]: 2 | inhibition [9]: Active | inhibition [10]: Active | solubility ([1]; buffer): 9500 µg/mL (≈ 13300 µM) | fold change (FC) [11]: 2 | inhibition [12]: Active | fold change (FC) [13]: 2 | fold change (FC) [14]: 2 | fold change (FC) [15]: 2 | inhibition [16]: Active | IC50 [2]: 5 µM | Activity (HCT-116 [17]): 75% | fold change (FC) [18]: 2 | fold change (FC) (MIA PaCa-2 [19]): 4 | inhibition [20]: 42% | inhibition [21]: Active | Activity (HCT-116 [22]): Active | fold change (FC) [23]: 2 | IC50 [3]: 5.5 µM | inhibition [24]: Active | fold change (FC) [25]: 2 | inhibition [26]: Active | inhibition [27]: Active | fold change (FC) [28]: 2 | inhibition [29]: Active | fold change (FC) (HCT-116 [30]): 4 | inhibition [31]: Active

CC(C)C[C@@H]1NC(=O)[C@H](C(C)C)N(C)C(=O)[C@@H](CC(C)C)NC(=O)[C@@H](Cc2ccccc2)NC(=O)[C@@H]([C@H](OCc2ccccc2)c2ccccc2)NC1=O (HELM PEPTIDE1{L.[O=C([C@H](N[*:1])[C@H](OCc1ccccc1)c1ccccc1)[*:2]].[dF].[dL].[meV]}$PEPTIDE1,PEPTIDE1,1:R1-5:R2$$$V2.0)
solubility [1, 47]: 5200 µg/mL (≈ 7030 µM) | inhibition [32]: 25% | IC50 [2]: 7.4 µM | IC50 [3]: 7.8 µM

C=CCNC1=C2C[C@@H](C)C[C@H](OC)[C@H](O)[C@@H](C)/C=C(\C)[C@H](OC(N)=O)[C@@H](OC)/C=C\C=C(/C)C(=O)NC(=CC1=O)C2=O [TANESPIMYCIN]
inhibition [33]: 17% | fold change (FC) [34]: 2 | fold change (FC) [35]: 2 | Activity (HCT-116 [36]): 25% | fold change (FC) (HCT-116 [37]): 2 | fold change (FC) [38]: 2 | fold change (FC) [39]: 2 | fold change (FC) [40]: 2 | fold change (FC) [41]: 2 | fold change (FC) [42]: 2 | fold change (FC) [43]: 2 | fold change (FC) [44]: 2 | fold change (FC) [45]: 2 | fold change (FC) (MIA PaCa-2 [46]): 2
